Experiments:
[1] = Oxidation susceptibility / stability with rat liver microsomes by mass analysis; assay type: in vitro ADME; settings: 37 °C
Method in brief: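 Test compound incubated with rat liver microsomes at 37 °C over a time course. Samples analysed by mass spectrometry, with extracted-ion chromatograms monitored for parent and oxidised species. Recovery calculated from the AUC of the extracted ion.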

[2] = values determined in Sprague Dawley rat; cited from earlier work
[3] = Mouse i.v. PK study of 5g; assay type: in vivo, C57Bl6 mice; settings: 5g versus 5a
MYC = MYC (Homo sapiens, UniProt P01106); assay: Affinity for MYC; assay type: binding
Sequence of MYC (P01106 whole entry, species assumed): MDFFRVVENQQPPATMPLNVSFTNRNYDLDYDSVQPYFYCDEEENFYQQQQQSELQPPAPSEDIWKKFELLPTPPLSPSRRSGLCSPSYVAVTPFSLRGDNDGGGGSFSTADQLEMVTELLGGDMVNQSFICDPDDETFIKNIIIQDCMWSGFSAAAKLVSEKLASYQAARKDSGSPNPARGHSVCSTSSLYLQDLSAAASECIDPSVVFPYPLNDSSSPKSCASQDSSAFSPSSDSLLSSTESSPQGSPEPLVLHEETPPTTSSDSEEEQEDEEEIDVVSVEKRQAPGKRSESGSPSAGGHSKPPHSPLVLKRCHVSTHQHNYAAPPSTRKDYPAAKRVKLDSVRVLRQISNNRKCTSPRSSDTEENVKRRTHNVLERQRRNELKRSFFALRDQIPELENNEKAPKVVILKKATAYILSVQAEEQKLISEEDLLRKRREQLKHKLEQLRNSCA

[4] = tested on: CEF transfected with ATG-MYC; assay: Focus assay: microtumor formation by ATG-MYC expressing vector in CEF; assay type: cell-based, chicken

## NC(=O)c1ccc(-c2cc(-c3ccc([N+](=O)[O-])cc3)nc(-c3ccco3)c2)cc1 [5a]
[1]
  fate of nitro group on incubation with rat liver microsomes: readily eliminated
[2]
  Half-life: 1.6 h

## NC(=O)c1ccc(-c2cc(-c3ccc(-c4nccs4)cc3)nc(-c3ccco3)c2)cc1 [5g]
[3]
  improvement in exposure (AUC) compared with 5a: 30 fold
MYC
  ligand efficiency (LE): 0.36

## c1coc(-c2cc(-c3nccs3)cc(-c3ccc(-c4nccs4)cc3)n2)c1 [5j]
[4]
  activity in the CEF assay: not found to have any activity

## CS(=O)(=O)NC(=O)c1ccc(-c2cc(-c3ccc(C#N)cc3)nc(-c3ccco3)c2)cc1 [5m]
[4]; CEF assay
  loss of potency compared to 5a: 10 fold
